Reference: ChEMBL document CHEMBL1149629 (Bioorg Med Chem, 2007)
pIC50: −log10 of the molar value. The source made the active and inactive calls. No cut-off for these calls is given here.

Columns and labels:
[1] = molecular target: T1, Serine/threonine-protein kinase Chk1 (Homo sapiens, UniProt O14757); test: Inhibition of human Chk1
T1 sequence (O14757 whole entry): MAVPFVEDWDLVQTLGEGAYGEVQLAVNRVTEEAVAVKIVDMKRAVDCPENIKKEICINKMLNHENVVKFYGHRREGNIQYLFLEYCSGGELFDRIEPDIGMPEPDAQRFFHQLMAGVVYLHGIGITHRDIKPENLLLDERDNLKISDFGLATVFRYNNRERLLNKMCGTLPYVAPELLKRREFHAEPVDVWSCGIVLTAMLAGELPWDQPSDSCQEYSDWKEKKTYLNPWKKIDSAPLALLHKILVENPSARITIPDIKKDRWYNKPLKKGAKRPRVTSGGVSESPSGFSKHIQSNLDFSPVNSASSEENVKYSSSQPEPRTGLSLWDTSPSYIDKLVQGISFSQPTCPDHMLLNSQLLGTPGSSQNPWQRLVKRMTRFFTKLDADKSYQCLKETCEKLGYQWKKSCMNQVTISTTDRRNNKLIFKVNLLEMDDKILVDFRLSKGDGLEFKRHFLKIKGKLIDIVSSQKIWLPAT
Method in brief: (§1)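 Chk1 from a commercial source or purified as GST–Chk1 from baculovirus-infected Sf9 cells. Assay based on a published method. Percent inhibition determined at 10 µM; IC50 determined for selected compounds.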

[2] = molecular target: T2, Serine/threonine-protein kinase Chk1 (Homo sapiens) (UniProt O14757); test: Inhibition of human Chk1 at 10 uM; method in brief: as §1
T2 sequence (whole entry): T1 sequence (O14757 whole entry)

L1210 = test: Antiproliferative activity against mouse L1210 cells […] by microculture tetrazolium assay; assay type: functional, cell-based
Method in brief: (§2)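 Tumor cells (ATCC) grown in RPMI 1640 with 10% fetal calf serum, 2 mM L-glutamine, penicillin/streptomycin, 10 mM HEPES pH 7.4. Continuous exposure to graded concentrations for four doubling times, then MTT added and incubated 4 h at 37 °C. Formazan dissolved in DMSO, optical density read. IC50 = concentration reducing OD by 50% versus untreated controls.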

DU-145 = test: Antiproliferative activity against human DU145 cells […] by microculture tetrazolium assay; assay type: functional, cell-based; method in brief: as §2
A549 = test: Antiproliferative activity against human A549 cells […] by microculture tetrazolium assay; assay type: functional, cell-based; method in brief: as §2
HT-29 = test: Antiproliferative activity against human HT29 cells […] by microculture tetrazolium assay; assay type: functional, cell-based; method in brief: as §2
[3] = molecular target: Proto-oncogene tyrosine-protein kinase Src (Homo sapiens) (UniProt P12931); test: Inhibition of Src tyrosine kinase at 1 uM after 20 mins
Chain of Proto-oncogene tyrosine-protein kinase Src (Homo sapiens) (P12931 2-536 limits assumed): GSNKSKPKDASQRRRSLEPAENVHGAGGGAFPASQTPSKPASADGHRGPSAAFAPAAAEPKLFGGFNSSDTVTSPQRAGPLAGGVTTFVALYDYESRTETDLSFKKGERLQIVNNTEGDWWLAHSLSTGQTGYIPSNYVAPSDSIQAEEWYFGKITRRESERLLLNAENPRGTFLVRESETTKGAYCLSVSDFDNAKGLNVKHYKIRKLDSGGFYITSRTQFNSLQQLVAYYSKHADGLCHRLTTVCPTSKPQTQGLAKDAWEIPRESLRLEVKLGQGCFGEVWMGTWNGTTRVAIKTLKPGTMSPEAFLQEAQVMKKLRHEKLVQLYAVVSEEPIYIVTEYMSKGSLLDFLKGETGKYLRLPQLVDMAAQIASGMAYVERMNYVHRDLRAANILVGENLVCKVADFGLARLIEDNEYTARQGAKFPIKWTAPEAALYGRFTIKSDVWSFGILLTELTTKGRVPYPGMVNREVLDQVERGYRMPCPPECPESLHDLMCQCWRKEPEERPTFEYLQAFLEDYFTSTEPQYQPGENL

[4] = molecular target: T3, DNA topoisomerase 1 (Homo sapiens) (UniProt P11387); test: Inhibition of topoisomerase 1
T3 sequence (whole entry): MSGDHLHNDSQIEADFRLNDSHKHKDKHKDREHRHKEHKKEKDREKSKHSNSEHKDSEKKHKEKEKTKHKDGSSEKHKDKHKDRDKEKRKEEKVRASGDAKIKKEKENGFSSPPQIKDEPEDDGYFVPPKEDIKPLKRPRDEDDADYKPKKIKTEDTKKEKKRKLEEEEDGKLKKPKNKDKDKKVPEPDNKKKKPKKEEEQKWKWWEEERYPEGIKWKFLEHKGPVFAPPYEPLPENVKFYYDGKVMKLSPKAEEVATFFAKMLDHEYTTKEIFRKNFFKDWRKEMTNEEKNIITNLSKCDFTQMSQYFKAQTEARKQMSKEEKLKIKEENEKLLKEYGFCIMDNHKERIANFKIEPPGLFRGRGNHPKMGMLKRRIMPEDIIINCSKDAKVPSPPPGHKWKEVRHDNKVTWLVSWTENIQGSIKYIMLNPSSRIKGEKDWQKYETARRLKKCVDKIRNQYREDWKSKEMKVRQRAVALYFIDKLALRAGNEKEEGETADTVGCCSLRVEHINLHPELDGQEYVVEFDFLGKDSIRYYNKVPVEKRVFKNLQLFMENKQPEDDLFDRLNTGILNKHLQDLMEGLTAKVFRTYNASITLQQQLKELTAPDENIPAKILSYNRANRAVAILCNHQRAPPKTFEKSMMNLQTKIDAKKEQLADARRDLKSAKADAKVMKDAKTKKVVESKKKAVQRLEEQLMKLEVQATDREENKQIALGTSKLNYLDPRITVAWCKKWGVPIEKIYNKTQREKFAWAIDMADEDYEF

[5] = molecular target: T3, DNA topoisomerase 1 (Homo sapiens); test: Inhibition of topoisomerase 1 upto 50 uM
Method in brief: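 DNA relaxation and DNA cleavage assays with topoisomerase I, run following published procedures, with compounds up to 50 µM.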

Homo sapiens [6] = species: Homo sapiens; test: Binding affinity to DNA assessed as melting temperature
[7] = molecular target: T2, Serine/threonine-protein kinase Chk1 (Homo sapiens); test: Inhibition of Chk1 at 1 uM
[8] = molecular target: AMP-activated protein kinase, AMPK (Homo sapiens) (UniProt P54646+O43741+P54619+Q9UGJ0+Q9Y478+Q13131+Q9UGI9); test: Inhibition of AMPK at 1 uM; assay type: protein-complex assay
Method in brief: (§3)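 Single-concentration (1 µM) inhibition profiling carried out through a commercial kinase profiler screening service.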

Homo sapiens [9] = species: Homo sapiens; test: Inhibition of CAMK2 at 1 uM; method in brief: as §3
[10] = molecular target: Cyclin-dependent kinase 2 (Homo sapiens) (UniProt P24941); test: Inhibition of CDK2/cyclin A at 1 uM; method in brief: as §3
Homo sapiens [11] = species: Homo sapiens; test: Inhibition of CK1 at 1 uM; method in brief: as §3
Homo sapiens [12] = species: Homo sapiens; test: Inhibition of FGFR3 at 1 uM; method in brief: as §3
Homo sapiens [13] = species: Homo sapiens; test: Inhibition of GSK3 at 1 uM; method in brief: as §3
[14] = molecular target: Tyrosine-protein kinase Lck (Homo sapiens) (UniProt P06239); test: Inhibition of LCK at 1 uM; method in brief: as §3
Chain of Tyrosine-protein kinase Lck (Homo sapiens) (P06239 2-509 limits assumed): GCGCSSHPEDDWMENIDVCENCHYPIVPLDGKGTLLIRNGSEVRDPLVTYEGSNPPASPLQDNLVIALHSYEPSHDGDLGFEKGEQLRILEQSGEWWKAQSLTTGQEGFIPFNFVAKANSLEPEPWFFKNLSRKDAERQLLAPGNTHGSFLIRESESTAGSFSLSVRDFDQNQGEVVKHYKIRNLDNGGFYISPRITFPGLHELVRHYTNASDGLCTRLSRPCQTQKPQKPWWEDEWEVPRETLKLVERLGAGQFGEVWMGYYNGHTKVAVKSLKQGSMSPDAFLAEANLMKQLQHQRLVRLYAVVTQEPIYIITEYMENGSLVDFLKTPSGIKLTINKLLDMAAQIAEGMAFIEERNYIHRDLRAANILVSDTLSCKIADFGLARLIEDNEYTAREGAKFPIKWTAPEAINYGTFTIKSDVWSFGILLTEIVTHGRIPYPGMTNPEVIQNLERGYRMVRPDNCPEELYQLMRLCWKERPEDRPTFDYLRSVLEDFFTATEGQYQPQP

[15] = molecular target: Mitogen-activated protein kinase 1 (Homo sapiens) (UniProt P28482); test: Inhibition of MAPK1 at 1 uM; method in brief: as §3
Chain of Mitogen-activated protein kinase 1 (Homo sapiens) (P28482 whole entry): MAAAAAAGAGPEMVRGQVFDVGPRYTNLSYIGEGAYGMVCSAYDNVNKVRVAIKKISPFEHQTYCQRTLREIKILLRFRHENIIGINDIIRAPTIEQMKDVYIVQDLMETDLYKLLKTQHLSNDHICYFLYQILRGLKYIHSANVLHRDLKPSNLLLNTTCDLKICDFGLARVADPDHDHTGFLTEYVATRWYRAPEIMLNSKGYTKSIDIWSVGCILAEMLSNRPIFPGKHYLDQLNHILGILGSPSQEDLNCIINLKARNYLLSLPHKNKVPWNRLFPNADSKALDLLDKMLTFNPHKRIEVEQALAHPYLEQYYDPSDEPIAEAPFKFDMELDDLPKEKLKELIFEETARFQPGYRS

[16] = molecular target: MAP kinase-activated protein kinase 2 (Homo sapiens) (UniProt P49137); test: Inhibition of MAPKAPK2 at 1 uM; method in brief: as §3
Chain of MAP kinase-activated protein kinase 2 (Homo sapiens) (P49137 whole entry, looked up): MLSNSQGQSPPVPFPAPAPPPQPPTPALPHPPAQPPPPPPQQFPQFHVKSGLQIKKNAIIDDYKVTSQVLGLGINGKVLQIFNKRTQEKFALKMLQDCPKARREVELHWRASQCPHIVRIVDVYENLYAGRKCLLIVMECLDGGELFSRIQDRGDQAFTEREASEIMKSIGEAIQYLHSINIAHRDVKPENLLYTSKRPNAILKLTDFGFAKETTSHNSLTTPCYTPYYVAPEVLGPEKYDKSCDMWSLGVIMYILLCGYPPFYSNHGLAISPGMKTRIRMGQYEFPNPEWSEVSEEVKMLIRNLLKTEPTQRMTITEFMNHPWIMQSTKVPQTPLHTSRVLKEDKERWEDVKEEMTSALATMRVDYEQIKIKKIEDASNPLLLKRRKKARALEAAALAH

[17] = molecular target: Ribosomal protein S6 kinase beta-1 (Homo sapiens) (UniProt P23443); test: Inhibition of P70S6K at 1 uM; method in brief: as §3
Chain of Ribosomal protein S6 kinase beta-1 (Homo sapiens) (P23443 whole entry, looked up): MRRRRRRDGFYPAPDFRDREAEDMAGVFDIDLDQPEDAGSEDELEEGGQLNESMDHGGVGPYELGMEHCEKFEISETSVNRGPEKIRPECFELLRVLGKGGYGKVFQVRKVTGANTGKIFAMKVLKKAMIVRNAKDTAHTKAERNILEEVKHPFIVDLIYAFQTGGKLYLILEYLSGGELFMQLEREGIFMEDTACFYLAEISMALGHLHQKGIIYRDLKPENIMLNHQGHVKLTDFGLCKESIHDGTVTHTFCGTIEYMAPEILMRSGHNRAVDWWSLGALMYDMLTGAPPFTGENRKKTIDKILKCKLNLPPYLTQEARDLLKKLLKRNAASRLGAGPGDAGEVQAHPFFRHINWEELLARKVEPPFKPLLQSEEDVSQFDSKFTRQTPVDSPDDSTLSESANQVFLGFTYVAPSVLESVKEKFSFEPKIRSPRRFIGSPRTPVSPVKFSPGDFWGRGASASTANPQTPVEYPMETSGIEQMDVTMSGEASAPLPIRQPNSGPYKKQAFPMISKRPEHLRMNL

Homo sapiens [18] = species: Homo sapiens; test: Inhibition of PKA at 1 uM; method in brief: as §3
[19] = molecular target: Protein kinase C beta type (Homo sapiens) (UniProt P05771); test: Inhibition of PKCbeta at 1 uM; method in brief: as §3
Chain of Protein kinase C beta type (Homo sapiens) (P05771 2-671 limits assumed): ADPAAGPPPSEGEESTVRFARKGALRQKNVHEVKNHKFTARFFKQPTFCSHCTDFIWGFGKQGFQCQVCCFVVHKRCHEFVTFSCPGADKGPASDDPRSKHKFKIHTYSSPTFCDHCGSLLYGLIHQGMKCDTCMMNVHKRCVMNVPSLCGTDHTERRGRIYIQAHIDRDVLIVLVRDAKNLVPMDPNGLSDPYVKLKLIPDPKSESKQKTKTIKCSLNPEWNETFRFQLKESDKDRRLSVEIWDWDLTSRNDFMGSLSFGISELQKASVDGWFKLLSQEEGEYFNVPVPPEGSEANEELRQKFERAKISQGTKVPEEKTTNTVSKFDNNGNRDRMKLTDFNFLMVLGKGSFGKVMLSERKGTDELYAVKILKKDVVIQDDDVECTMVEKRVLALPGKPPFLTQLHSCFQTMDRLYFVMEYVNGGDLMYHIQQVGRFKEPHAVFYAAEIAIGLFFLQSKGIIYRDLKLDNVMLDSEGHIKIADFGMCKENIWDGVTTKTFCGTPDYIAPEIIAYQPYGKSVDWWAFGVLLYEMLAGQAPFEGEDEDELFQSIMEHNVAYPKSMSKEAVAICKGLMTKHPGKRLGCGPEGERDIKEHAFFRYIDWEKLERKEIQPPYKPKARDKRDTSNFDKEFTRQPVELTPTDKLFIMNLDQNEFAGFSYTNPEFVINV

[20] = molecular target: Protein kinase C alpha type (Homo sapiens) (UniProt P17252); test: Inhibition of PKCalpha at 1 uM; method in brief: as §3
[21] = molecular target: T4, Protein kinase C epsilon type (Homo sapiens) (UniProt Q02156); test: Inhibition of PKCepsilon at 1 uM; method in brief: as §3
T4 sequence (whole entry): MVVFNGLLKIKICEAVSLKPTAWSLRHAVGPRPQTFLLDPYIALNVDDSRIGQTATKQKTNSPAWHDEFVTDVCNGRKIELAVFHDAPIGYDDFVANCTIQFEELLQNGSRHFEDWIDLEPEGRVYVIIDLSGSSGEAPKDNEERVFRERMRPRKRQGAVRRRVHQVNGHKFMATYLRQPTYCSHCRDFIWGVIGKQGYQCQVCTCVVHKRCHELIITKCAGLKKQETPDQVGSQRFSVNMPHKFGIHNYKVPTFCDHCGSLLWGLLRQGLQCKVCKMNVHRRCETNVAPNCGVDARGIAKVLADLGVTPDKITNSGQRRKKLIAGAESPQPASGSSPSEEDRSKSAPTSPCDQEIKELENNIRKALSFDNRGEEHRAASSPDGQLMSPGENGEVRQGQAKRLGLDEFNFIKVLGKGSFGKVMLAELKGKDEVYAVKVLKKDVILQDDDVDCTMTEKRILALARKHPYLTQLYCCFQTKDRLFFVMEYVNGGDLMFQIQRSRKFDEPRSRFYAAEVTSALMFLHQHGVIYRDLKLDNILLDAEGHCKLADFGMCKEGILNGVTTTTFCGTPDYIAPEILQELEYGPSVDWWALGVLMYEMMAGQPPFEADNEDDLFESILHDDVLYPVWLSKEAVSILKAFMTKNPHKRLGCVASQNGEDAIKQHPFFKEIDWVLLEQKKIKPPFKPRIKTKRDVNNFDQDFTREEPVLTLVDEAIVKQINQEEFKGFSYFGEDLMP

Compound	pIC50 [1]	inhibition [2] [%]	pIC50 (L1210)	pIC50 (DU-145)	pIC50 (A549)	pIC50 (HT-29)	Activity [4]	Activity [5]	Activity (Homo sapiens [6])	other results
CN1C(=O)c2c(n3ccnc3c3[nH]c4ncccc4c23)C1=O		36.1	4.36	5.13	4.45	4.51	inactive	inactive		
CN1C(=O)c2c(n3cccc3c3[nH]c4ccccc4c23)C1=O			4.48	5.92	< 4.00	< 4.00	inactive	inactive	inactive	
CN1C(=O)c2c(n3cccc3c3[nH]c4ccc(Cl)cc4c23)C1=O		55.6	4.39		4.17	4.20	inactive	inactive	inactive	
CN1C(=O)c2c(n3ccnc3c3c2c2cccnc2n3[C@@H]2O[C@H](CO)[C@@H](O)[C@H](O)[C@H]2O)C1=O		10.7	< 4.00	4.19	3.89	4.28	inactive	inactive	inactive	

Continued, in another order:

pIC50 [1]	inhibition [2] [%]	pIC50 (L1210)	pIC50 (DU-145)	pIC50 (A549)	pIC50 (HT-29)	Activity [4]	Activity [5]	Activity (Homo sapiens [6])	Compound	other results
7.80	95.8	5.35	4.82	4.79	4.56				O=C1NC(=O)c2c1c1c3cc(O)ccc3[nH]c1c1cccn21	inhibition [3]: 1.2%
	43.1	5.31	5.72	4.33	5.23	inactive	inactive	inactive	CN1C(=O)c2c(c3c4ccccc4[nH]c3c3cc[nH]c23)C1=O	
7.10	93.9		5.55	4.94					O=C1NC(=O)c2c1c1[nH]cnc1c1[nH]c3ccccc3c21 [GRANULATIMIDE]	
6.36			4.88	4.74					O=C1NC(=O)c2c1c1c3ccccc3[nH]c1n1cncc21 [ISOGRANULATIMIDE]	
7.05	95.4	4.83	4.56	4.54	4.52	inactive	inactive	inactive	O=C1NC(=O)c2c1c1c3cc(Cl)ccc3[nH]c1c1cccn21	% activity [7]: 6%; % activity [8]: 29%; % activity (Homo sapiens [9]): 40%; % activity [10]: 69%; % activity (Homo sapiens [11]): 94%; % activity (Homo sapiens [12]): 32%; % activity (Homo sapiens [13]): 39%; % activity [14]: 92%; % activity [15]: 98%; % activity [16]: 75%; % activity [17]: 51%; % activity (Homo sapiens [18]): 98%; % activity [19]: 79%; % activity [20]: 75%; % activity [21]: 86%; inhibition [3]: 22.1%
